Results: ChEMBL document CHEMBL1126919, “Analyses of ligand binding in five endothiapepsin crystal complexes and their use in the design and evaluation of novel renin inhibitors” (J Med Chem, 1993)

Key:
Renin (Homo sapiens) [1] = target: T1, Renin (Homo sapiens) (UniProt P00797); experiment: Percent inhibition of compound against renin monkey plasma at 10 e-6 M; conditions: Cercopithecidae, target entry is the homologue from another species
T1 sequence (whole entry): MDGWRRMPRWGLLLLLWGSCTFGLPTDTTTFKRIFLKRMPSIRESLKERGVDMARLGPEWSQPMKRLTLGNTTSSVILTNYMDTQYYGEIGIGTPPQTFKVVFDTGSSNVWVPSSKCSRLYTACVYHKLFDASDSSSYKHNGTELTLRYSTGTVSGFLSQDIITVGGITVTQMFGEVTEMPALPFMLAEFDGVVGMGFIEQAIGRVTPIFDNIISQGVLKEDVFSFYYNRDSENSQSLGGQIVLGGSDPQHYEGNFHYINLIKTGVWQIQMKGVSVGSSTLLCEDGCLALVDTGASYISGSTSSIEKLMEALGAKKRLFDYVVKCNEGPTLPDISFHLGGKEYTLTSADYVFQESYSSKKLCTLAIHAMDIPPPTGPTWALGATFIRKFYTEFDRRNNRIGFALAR

[2] = Binding affinity of compound against endothiapepsin
Outline: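 Reactions at 37 °C in 0.1 M sodium formate pH 3.5 with 4% DMSO (inhibitor stocks in DMSO). Enzyme preincubated 3 min at 37 °C. Initial rates taken at six substrate levels (0.8Km–10Km), then at ≥3 substrate levels after preincubation with ≥2 inhibitor concentrations. Ki fitted by Marquardt analysis to competitive-inhibition equation.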

Renin (Homo sapiens) [3] = target: T1, Renin (Homo sapiens); experiment: Percent inhibition of compound against renin human plasma at 10 e-6 M; format: cell-free
Renin = target: T2, Renin (Homo sapiens, UniProt P00797); experiment: Inhibitory concentration of compound against renin human plasma; format: cell-free
T2 sequence (P00797 whole entry): T1 sequence (whole entry)

Renin (Homo sapiens) [4] = target: T1, Renin (Homo sapiens); experiment: Percent inhibition of compound against renin monkey plasma at 10E-6 M; format: cell-free; conditions: Cercopithecidae, target entry is the homologue from another species
Outline: (§1)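 Renin activity in monkey plasma, with inhibition measured as angiotensin I generated, quantified by radioimmunoassay following Haber's method.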

Renin (Homo sapiens) [5] = target: T1, Renin (Homo sapiens); experiment: Percent inhibition of compound against renin monkey plasma at 10e-6 M; format: cell-free; conditions: Cercopithecidae, target entry is the homologue from another species
Outline: as §1

Structure (SMILES)	Ki [2] [nM]	IC50 (Renin) [nM]	further results
COC(=O)C(C)(NC(=O)C(Cc1ccccc1)NS(=O)(=O)N1CCOCC1)C(=O)NC(CC1CCCCC1)C(O)C(O)CC(C)C (stereo unspecified)			inhibition (Renin (Homo sapiens) [1]): 4.4%
CCSC(NC(=O)[C@H](Cc1ccccc1)NS(=O)(=O)N1CCOCC1)C(=O)N[C@@H](CC1CCCCC1)[C@@H](O)[C@@H](O)CC(C)C (stereo partly specified)	6.5		
CCC(C)CNC(=O)CP(=O)(O)C(CC(C)C)NC(=O)C(Cc1c[nH]cn1)NC(=O)C(Cc1ccccc1)NC(=O)OC(C)(C)C (stereo unspecified)	110		inhibition (Renin (Homo sapiens) [3]): 3.3%
CCC(C)CNC(=O)C(CC(C)C)CC(O)C(CC1CCCCC1)NC(=O)C(Cc1c[nH]cn1)NC(=O)C(Cc1cccc2ccccc12)Cc1cccc2ccccc12 (stereo unspecified)	240	170	
CCC(C)CNC(=O)CC(O)C(CC(C)C)NC(=O)C(CCCC/N=C(/S)NC)NC(=O)C(Cc1ccccc1)NS(=O)(=O)N(C)C (stereo unspecified)		25	
CC(C)CC(O)C(O)C(CC1CCCCC1)NC(=O)c1cccc(NC(=O)CSc2ccccc2)c1 (stereo unspecified)			inhibition (Renin (Homo sapiens) [4]): 12.6%
CC(C)CC(NC(=O)CC(O)C(CC1CCCCC1)NC(=O)CCC(O)C(Cc1ccccc1)NC(=O)OC(C)(C)C)C(=O)NCc1cccc(CN)c1 (stereo unspecified)	16000	22	
CC(C)CC(O)C(O)C(CC1CCCCC1)NC(=O)c1cc(NC(=O)CSc2ccccc2)ccc1CO (stereo unspecified)			inhibition (Renin (Homo sapiens) [5]): 4.4%
